Source: ChEMBL document CHEMBL1159324, “Bioactive isomalabaricane triterpenes from the marine sponge Rhabdastrella globostellata” (J Nat Prod, 2002)

Tests used:
Assay type in all cases: functional, cell-based
Settings in all cases: HCT-116, 48 h
HCT-116 [1] = test: Cytotoxicity against P21+ wild type human HCT116 cells after 48 hrs by MTS assay
Outline: (§1)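 HCT116 colon tumour lines (wild type and isogenic p53- or p21-deficient, p21 disrupted by homologous recombination) grown in McCoy's 5A with 10% FBS, penicillin/streptomycin, L-glutamine and sodium pyruvate at 37 °C, 5% CO2. Seeded per well at 3000 (p53+, p53-), 4000 (p21+) or 6000 (p21-) cells. After 24 h, medium was replaced. Cells were exposed to varying concentrations for 48 h, and MTS bioreduction was read at 490 nm.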

HCT-116 [2] = test: Cytotoxicity against P21 deficient human HCT116 cells after 48 hrs by MTS assay; outline: as §1
HCT-116 [3] = test: Cytotoxicity against P53 deficient human HCT116 cells after 48 hrs by MTS assay; outline: as §1
HCT-116 [4] = test: Cytotoxicity against P53+ wild type human HCT116 cells after 48 hrs by MTS assay; outline: as §1

Q: For CC(/C=C/C=C(C)/C=C/C=C(\C)C(=O)O)=C1/C(=O)C[C@H]2[C@@]3(C)CCC(=O)C(C)(C)[C@@H]3CC[C@]12C [STELLETIN E], which IC50 (HCT-116 [1]) is on record?
A: 4.57 µM

Q: And the IC50 (HCT-116 [2])?
A: 0.039 µM

Q: And the IC50 (HCT-116 [3])?
A: > 5.39 µM

Q: What about the IC50 (HCT-116 [4]) of the same molecule?
A: > 5.39 µM

Q: How did the IC50 (HCT-116 [1]) turn out when CC(=O)O[C@H]1CC[C@@]2(C)[C@@H](CC[C@]3(C)\C(=C(C)/C=C/C=C(C)/C=C/C=C(\C)C(=O)O)C(=O)C[C@@H]23)C1(C)C was run?
A: > 4.92 µM

Q: And the IC50 (HCT-116 [2])?
A: 3.98 µM

Q: For CC(/C=C/C=C(\C)c1ccc(C)c(=O)o1)=C1/C(=O)C[C@H]2[C@@]3(C)CCC(=O)C(C)(C)[C@@H]3CC[C@]12C [STELLETTIN B], which IC50 (HCT-116 [1]) is on record?
A: 0.65 µM

Q: And the IC50 (HCT-116 [2])?
A: 0.043 µM

Q: What about the IC50 (HCT-116 [3]) of the same molecule?
A: 8.23 µM

Q: And the IC50 (HCT-116 [4])?
A: 7.25 µM

Q: Which results are given for CC(=O)O[C@H]1CC[C@@]2(C)[C@@H](CC[C@]3(C)/C(=C(C)/C=C/C=C(C)/C=C/C=C(\C)C(=O)O)C(=O)C[C@@H]23)C1(C)C?
A: IC50 (HCT-116 [1]): > 4.92 µM; IC50 (HCT-116 [2]): 3.86 µM

Q: With CC(/C=C/C=C(\C)C(=O)O)=C\C=C\C(C)=C1\C(=O)C[C@H]2[C@@]3(C)CCC(=O)C(C)(C)[C@@H]3CC[C@]12C [RHABDASTRELLIC ACID A] as the molecule, how does the IC50 (HCT-116 [1]) read?
A: > 5.39 µM

Q: And the IC50 (HCT-116 [2])?
A: 3.49 µM

Q: CC(=O)O[C@H]1CC[C@@]2(C)[C@@H](CC[C@]3(C)\C(=C(C)/C=C/C=C(\C)c4ccc(C)c(=O)o4)C(=O)C[C@@H]23)C1(C)C [STELLETTIN C] was tested. Which IC50 (HCT-116 [1]) did it give?
A: 2.45 µM

Q: And the IC50 (HCT-116 [2])?
A: 0.3 µM

Q: What does the source list for C\C(=C/C=C/C(C)=C1/C(=O)C[C@H]2[C@@]3(C)CCC(=O)C(C)(C)[C@@H]3CC[C@]12C)c1ccc(C)c(=O)o1 [STELLETIN A]?
A: IC50 (HCT-116 [1]): 4.46 µM; IC50 (HCT-116 [2]): 0.26 µM

Q: For CC(=O)O[C@H]1CC[C@@]2(C)[C@@H](CC[C@]3(C)/C(=C(C)/C=C/C=C(\C)c4ccc(C)c(=O)o4)C(=O)C[C@@H]23)C1(C)C [STELLETTIN D], which IC50 (HCT-116 [1]) is on record?
A: 0.43 µM

Q: What about the IC50 (HCT-116 [2]) of the same molecule?
A: 0.31 µM
